# CHRM4 PAM – human M4 muscarinic receptor positive allosteric modulators, primary screen, CHO-K1 cells, Fluo-8 calcium fluorescence. CHO-K1 hM4/Gqi5, ACh EC20; 0% = ACh EC20, 100% = maximal ACh. Muscarinic acetylcholine receptor M4 (Homo sapiens), P08173. AID 624126, 2012. 360,000 compounds, 0.4% hits. activation, % at 3 µM;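 active = activation above its plate's cutoff, the mean activation of sample wells plus 3 SD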
# M5 PAM – human M5 muscarinic receptor positive allosteric modulators, primary screen, CHO-K1 cells, Fluo-8 calcium fluorescence | activation, % at 3 µM | Muscarinic acetylcholine receptor M5 (Homo sapiens), P08912 | AID 624038, 2012 | CHO-K1 hM5, ACh EC20 PAM; 0% = ACh EC20, 100% = ACh EC100 | 360,000 compounds, 0.3% hits;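 active = activation above the run cutoff, the mean activation of all test compounds plus 3 SD, cut at about 18% in these data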
# Target sequence (P08912 whole entry, looked up): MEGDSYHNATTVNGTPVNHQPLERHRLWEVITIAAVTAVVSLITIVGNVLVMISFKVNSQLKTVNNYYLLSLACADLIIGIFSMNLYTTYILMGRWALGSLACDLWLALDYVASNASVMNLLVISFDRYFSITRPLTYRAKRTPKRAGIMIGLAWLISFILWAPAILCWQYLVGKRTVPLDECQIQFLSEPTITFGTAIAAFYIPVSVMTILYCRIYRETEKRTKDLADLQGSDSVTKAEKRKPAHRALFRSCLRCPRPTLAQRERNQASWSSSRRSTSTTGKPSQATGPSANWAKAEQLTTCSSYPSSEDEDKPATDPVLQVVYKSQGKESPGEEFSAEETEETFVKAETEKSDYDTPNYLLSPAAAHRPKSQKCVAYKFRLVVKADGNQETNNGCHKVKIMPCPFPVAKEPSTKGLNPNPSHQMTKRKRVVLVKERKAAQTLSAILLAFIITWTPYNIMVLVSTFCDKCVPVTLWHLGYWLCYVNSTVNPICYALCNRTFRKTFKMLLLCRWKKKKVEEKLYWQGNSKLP
#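 system = human M5 receptor in CHO-K1 cells | compound = one concentration, 3 µM final (nominal) | schedule = Post-acetylcholine fluorescence recording 140 s | signal = Fluo-8 calcium dye fluorescence, kinetic read | benchmarks = low control EC20 acetylcholine (0%), high control EC100 acetylcholine (100%) | repeats = singlicate, one well per test compound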
# M4 antag – human M4 muscarinic receptor antagonists, primary screen, CHO cells, Fluo-8 calcium fluorescence; CHO-hM4 cells, ACh EC80; inhibition, % at 3 µM; 360,000 compounds, 0.73% hits;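 active = inhibition above its plate's cutoff, the mean inhibition of sample wells plus 3 SD, cut at about 27% in these data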;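 also: 0% = acetylcholine EC80 with DMSO and 100% = DMSO without agonist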
# CHRM5 agonist – human M5 muscarinic receptor agonists, primary screen, CHO-K1 cells, Fluo-8 calcium fluorescence; AID 624037, 2012; Muscarinic acetylcholine receptor M5 (Homo sapiens), P08912; activation, % at 3 µM; CHO-K1 hM5 cells; 0% DMSO wells, 100% maximal acetylcholine response; 360,000 compounds, 0.19% hits;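 active = activation above the run's mean over test compounds plus 3 SD, cut at about 23% in these data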;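 also: signal is peak over basal fluorescence ratio across the kinetic read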
# M4 ag – human M4 muscarinic receptor agonists, primary screen, CHO-K1 cells, Fluo-8 calcium fluorescence; 360,000 compounds, 0.14% hits; Muscarinic acetylcholine receptor M4 (Homo sapiens), P08173; CHO-K1 hM4/Gqi5; vehicle 0%, full acetylcholine response 100%; activation, % at 3 µM;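 active = activation above the run mean over all test wells plus 3 SD, cut at about 32% in these data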;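 also: peak over basal fluorescence ratio per well then scaled between controls; 0% = DMSO wells and 100% = acetylcholine at EC100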
# M5 antag – human M5 muscarinic receptor antagonists, primary screen, CHO cells, Fluo-8 calcium fluorescence; CHO-hM5 cells, ACh EC80; 360,000 compounds, 0.59% hits; inhibition, % at 3 µM;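 active = inhibition above a per-plate cutoff, the mean of that plate's test compounds plus 3 SD, cut at about 27% in these data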;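 also: 0% = acetylcholine EC80 with DMSO and 100% = DMSO without agonist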
# Numbers without * were called inactive. The list is not random: actives were taken first. Their share in the collection is about 1.8%.
SMILES,CHRM4 PAM,M5 PAM,M4 antag,CHRM5 agonist,M4 ag,M5 antag
N/C(=N\OC(=O)CCCc1ccccc1)c1ccccc1Cl,-5,-1,-2,-4,0,-5
CCNC1=C(Cl)C(=O)c2ccccc2C1=O,0,-8,12,-5,-1,-1
c1ccc(CCNc2ncnc3scc(C4COc5ccccc5O4)c23)cc1 (centres undefined),-19,-10,38*,-4,-1,15
O=C(O)c1ccccc1C(=O)Nc1nc(-c2ccc3ccccc3c2)cs1,24*,4,3,-3,-2,9
Cc1cccc(NC(=O)CN(C)C(=O)c2ccc3ccccc3n2)c1C,1,1,-5,-2,3,-4
O=C(c1ccccc1Br)N1CCc2c([nH]c3ccccc23)C1,3,-3,-10,-1,3,6
CC1C(=O)N(Cc2cn(Cc3ccco3)nn2)CCS(=O)(=O)N1Cc1ccc(-c2ccc(Cl)c(Cl)c2)cc1 (centres undefined),0,6,-3,2,4,-6
COc1ccc(-c2ccc(C(=O)Nc3cccc(NS(C)(=O)=O)c3)c3occc23)c(C)c1,-8,-15,31*,-1,7,15
CCNC(=S)NC1CC2CCCC(C1)N2CCc1ccccc1 (centres undefined),-15,-34,37*,-23,0,69*
CC(C)(C)OC(=O)N1Cc2ccccc2C[C@H]1C(=O)NC1CCCC1,1,-5,-10,-2,1,17
CCOc1ccc(NC(=O)C[n+]2ccc(N(C)C)cc2)cc1,-1,5,9,-6,1,0
Cn1c(N)c(C(=O)CSc2nnc(C3CC3)n2N)c(=O)n(C)c1=O,7,2,-6,1,2,-2
O=C(O)c1cc(-c2cccs2)[nH]n1,28*,3,-4,-2,2,-4
COc1ccc(/C=N/OCC(=O)Nc2ccc3c(c2)OCO3)c(OC)c1,-11,0,38*,3,5,5
Fc1ccc(-n2nnc(-c3cccnc3)n2)cc1,11,3,-4,2,1,8
Cc1sc2ncnc(N3CCC(C(=O)Nc4ccc(C#N)cc4)CC3)c2c1C,24*,1,1,3,3,0
O=C1/C(=C\c2c(NCCOCCO)nc3ccccn3c2=O)SC(=S)N1Cc1ccco1,-12,-10,24,60*,19,19
CCCN1CCC(NC(=O)CC2C(=O)NCCN2Cc2ccccc2C)CC1 (centres undefined),12,14,5,1,1,-6
CCN(CC)CCNC(=O)c1ccc(NC(=O)c2cccc(S(=O)(=O)N3CCCCCC3)c2)cc1,-15,-43,79*,-11,1,79*
CN1CCc2ccc(NC(=O)c3ccc(C(F)(F)F)cc3)cc2C1,2,5,-2,2,2,-2
COc1cc(C(=O)OCc2cccc(OC)c2OC)ccc1OCC(=O)N1CCOCC1,22*,0,-3,2,3,7
COc1ccc(S(=O)(=O)N2CCN(c3ccccc3)CC2)cc1,1,-12,4,-5,1,28*
CC(=O)Nc1ccc(NC(=O)C(C)OC(=O)CNC(=O)c2cccs2)cc1 (centres undefined),7,-32,-2,-8,0,97*
COc1ccccc1N(C(C)=O)C1=C(Cl)C(=O)c2ccccc2C1=O,-12,-8,90*,1,2,35*
c1ccc(-n2nnnc2Oc2ccc(-c3nnco3)cc2)cc1,-2,-25,9,84*,1,79*
SMILES,CHRM4 PAM,M5 PAM,M4 antag,CHRM5 agonist,M4 ag,M5 antag
Cn1c(SCc2nc3ccccc3[nH]2)nnc1-c1cnccn1,-5,19*,0,-2,2,3
Nc1nc(-c2ccc3c(c2)CCCC3)c(CC(=O)O)s1,-15,-19,29*,-7,1,7
CCC(C(=O)Nc1c(C)cccc1C)n1c(-c2cnc(C)cn2)nc2ccccc21 (centres undefined),6,3,-11,-3,2,-4
COc1cc(C2NC(=O)NC(O)(C(F)(F)F)C2C(=O)c2cccs2)ccc1O (centres undefined),0,-1,7,0,1,4
C=CC[C@@H](CC(=O)N[C@@H](CO)Cc1ccccc1)C(=O)N[C@@H](C)COC(=O)[C@@H](CC=C)Cc1ccc(F)cc1,11,-9,-10,-1,4,18
CCOC1=C2CN(S(=O)(=O)c3ccc(C)cc3)[C@@H](c3cccs3)C[C@H]2[C@H]2C(=O)N(c3ccccc3)C(=O)[C@H]2C1,3,3,-8,3,0,-1
Cc1nn(CC(=O)NCCN2CCCCC2C)c(=O)c2cc(-c3ccccc3)nn12 (centres undefined),-5,32*,-2,-6,2,18
C#Cc1ccc(CN2CCC(C(=O)Nc3ccc(Oc4ccccc4)nc3)CC2)cc1,-6,-5,-3,-1,12,5
Cc1ccc(S(=O)(=O)NCCn2nc(C)cc2C)cc1,12,0,-5,-4,2,5
COc1ccccc1OCC(=O)N1CCN(C(=O)c2ccco2)CC1,-3,-1,9,-4,1,17
CC(C)(C)NC(=O)CC1C[C@H](C(=O)N2CCCCC2)[C@@]2(CCc3ccccc3)c3[nH]c4ccccc4c3CCN2C1=O (some centres undefined),3,-3,-7,0,0,1
COC(=O)CCCCNC(=O)Nc1ccccc1,6,23*,7,1,1,0
C#Cc1cccc(Nc2nc(NCc3ccccc3OC)nc3ccsc23)c1,-10,-17,30*,3,14,36*
CC1(C)CC(=O)C2=C(C1)OC1=C(C(=O)CC(C)(C)C1)C2c1ccccc1Cl,0,-4,0,0,0,-3
Cc1ccc(S(=O)(=O)N2CCC(C(=O)NCCCN3CCCC3=O)CC2)cc1C,22*,2,-10,-4,0,-11
C=C(C)COc1ccc(-c2ncnc(C(F)(F)F)c2-c2ccc(OC)cc2)c(O)c1,-15,-14,25,-5,8,24
Cc1cccc(C)c1C(OCCN(C)C)C1CCCCC1 (centres undefined),-20,-19,77*,-9,5,100*
Oc1ccc2c(c1)OCC1(O)Cc3cc(O)c(O)cc3C21 (centres undefined),-17,-4,6,8,52*,6
